According to ChEMBL document CHEMBL1126072, “Hydantoin bioisosteres. In vivo active spiro hydroxy acetic acid aldose reductase inhibitors” (J Med Chem, 1992):

Legend:
[1] = target: T1, Aldo-keto reductase family 1 member B1 (Homo sapiens, UniProt P15121); assay: Inhibitory activity against human placental aldose reductase
[2] = system: Rattus norvegicus; assay: Inhibition of sorbitol accumulation in sciatic nerves from streptozotocin-diabetic rats dosed at 3*100 mg/kg over 27h.; format: functional, Sciatic nerve
Summary of the method: (§1)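 Male Sprague-Dawley rats (180–220 g, 42–54 days) made diabetic with streptozotocin 85 mg/kg at 0 h. Oral gavage at 4, 7 and 24 h, dose quoted per time point. Sciatic nerve sorbitol measured with sorbitol dehydrogenase/NAD in pH 9.4 glycine. Mean (±SEM) percent inhibition against untreated diabetic controls, Student's t test on absolute sorbitol.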

[3] = system: Rattus norvegicus; assay: Effective dose was tested against the inhibition of sorbitol accumulation in sciatic nerves from streptozotocin-diabetic rats dosed at 3*25 mg/kg over 27h.; format: functional; conditions: Sciatic nerve
[4] = system: Rattus norvegicus; assay: Plasma concentration at 3h after the last dose of 25 mg/kg for 5 days.; format: functional
[5] = target: T1, Aldo-keto reductase family 1 member B1; assay: Compound was tested in vitro for its inhibitory activity against human placental aldose reductase
[6] = system: Rattus norvegicus; assay: In vivo inhibition of sorbitol accumulation in sciatic nerves from streptozotocin-diabetic rats dosed at 1*25 mg/kg over 5 days.; format: functional, Sciatic nerve
[7] = system: Rattus norvegicus; assay: Inhibition of sorbitol accumulation in sciatic nerves from streptozotocin-diabetic rats dosed at 3*25 mg/kg over 27h.; format: functional, Sciatic nerve
[8] = system: Rattus norvegicus; assay: In vivo inhibition of sorbitol accumulation in sciatic nerves from streptozotocin-diabetic rats dosed at 3*25 mg/kg over 27h.; format: functional, Sciatic nerve
[9] = system: Rattus norvegicus; assay: Inhibition of sorbitol accumulation in sciatic nerves from streptozotocin-diabetic rats dosed at 3*50 mg/kg over 27h.; format: functional, Sciatic nerve; summary of the method: as §1
[10] = system: Rattus norvegicus; assay: Nerve concentration at 3h after the last dose of 25 mg/kg for 5 days.; format: functional
[11] = target: T1, Aldo-keto reductase family 1 member B1; assay: (§2) ARI(aldose reductase inhibitor) enantiospecificity against human placental aldose reductase.
Summary of the method: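 Partially purified human placental enzyme (buffer homogenate, 33000g spin, pooled peak fractions, frozen). Rate of NADPH oxidation read at 340 nm, 25 °C, 12 min, in 50 mM phosphate pH 7.1 with 0.4 M NH4SO4, 0.067 mM NADPH, 1.0 mM dl-glyceraldehyde; enzyme at 4 milliunits. Molar IC50 ± SD over n experiments, from log-linear fit with common slope.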

[12] = target: T1, Aldo-keto reductase family 1 member B1; assay: as §2; remark: listed apart in the source
[13] = system: Rattus norvegicus; assay: In vivo inhibition of sorbitol accumulation in sciatic nerves from streptozotocin-diabetic rats dosed over 27 h. at a dose of 10 mg/kg; format: functional; conditions: Sciatic nerve
[14] = system: Rattus norvegicus; assay: In vivo inhibition of sorbitol accumulation in sciatic nerves from streptozotocin-diabetic rats dosed over 5 days. at a dose of 2.5 mg/kg; format: functional; conditions: Sciatic nerve, 120 h
[15] = system: Rattus norvegicus; assay: In vivo inhibition of sorbitol accumulation in sciatic nerves from streptozotocin-diabetic rats given one dose per day over 5 days at a dose of 25 mg/kg
[16] = system: Rattus norvegicus; assay: In vivo inhibition of sorbitol accumulation in sciatic nerves from streptozotocin-diabetic rats dosed over 5 days. at a dose of 10 mg/kg; format: functional; conditions: Sciatic nerve, 120 h
[17] = system: Rattus norvegicus; assay: In vivo inhibition of sorbitol accumulation in sciatic nerves from streptozotocin-diabetic rats dosed over 27 h. at a dose of 25 mg/kg; format: functional; conditions: Sciatic nerve
[18] = system: Rattus norvegicus; assay: In vivo inhibition of sorbitol accumulation in sciatic nerves from streptozotocin-diabetic rats dosed over 5 days. at a dose of 5 mg/kg; format: functional; conditions: Sciatic nerve, 120 h
Summary of the method: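 Rats made diabetic with iv streptozotocin 85 mg/kg. From day 7, oral gavage once daily for 5 days. Animals killed 3 h after the last dose. Sorbitol in neutralized perchloric acid extracts of 25-mg sciatic nerve portions measured with sheep liver sorbitol dehydrogenase and NAD in pH 9.4 glycine. Percent inhibition against diabetic controls.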

[19] = system: Rattus norvegicus; assay: In vivo inhibition of sorbitol accumulation in sciatic nerves from streptozotocin-diabetic rats dosed over 27 h. at a dose of 5 mg/kg; format: functional; conditions: Sciatic nerve
[20] = system: Rattus norvegicus; assay: In vivo inhibition of sorbitol accumulation in sciatic nerves from streptozotocin-diabetic rats given three doses over 27 h. at a dose of 2.5 mg/kg; format: functional; conditions: Sciatic nerve; summary of the method: as §1
[21] = system: Rattus norvegicus; assay: In vivo inhibition of sorbitol accumulation in sciatic nerves from streptozotocin-diabetic rats dosed over 5 days. at a dose of 25 mg/kg; format: functional; conditions: Sciatic nerve, 120 h
[22] = species: Rattus norvegicus; assay: animal or person; conditions: Sciatic nerve, 120 h, read-out: Inhibition
[23] = species: Rattus norvegicus; assay: animal or person; conditions: Sciatic nerve, 27 h, read-out: Inhibition

| IC50 [1] [nM] | IC50 [5] [nM] | SMILES | Inhibition [2] [%] | ED50 [3] [mg/kg] | Tissue levels [4] [µg/mL] | Inhibition [6] [%] | Inhibition [7] [%] | Inhibition [8] [%] | inhibition in vivo at 10 mg/kg [13] [%] | inhibition in vivo at 2.5 mg/kg [14] [%] | inhibition in vivo at 10 mg/kg [16] [%] | inhibition in vivo at 25 mg/kg [17] [%] | inhibition in vivo at 5 mg/kg [19] [%] | other results |
| --- | --- | --- | --- | --- | --- | --- | --- | --- | --- | --- | --- | --- | --- | --- |
| 3460 | – | CC1(C)C[C@@](O)(CC(=O)O)c2cc(F)ccc2O1 | 56 | 83.2 | – | – | – | – | – | – | – | – | – | – |
| 600 | – | O=C(O)C[C@]1(O)CCOc2ccc(F)cc21 | 61 | 71.4 | – | – | – | – | – | – | – | – | – | – |
| 200 | 310 | C[C@@H]1C[C@@](O)(CC(=O)O)c2cc(F)ccc2O1 | 92 | 23 | <0.5 | 13 | 56 | 22 | – | – | – | – | – | Inhibition [9]: 81% |
| 180 | 140 | C[C@@H]1C[C@@](O)(CC(=O)O)c2cc(Cl)c(Cl)cc2O1 (stereo in doubt; 18) | – | 8.06 | 19.7 | 39 | 91 | 53 | – | – | – | – | – | Tissue levels [10]: 6.01 µg/mL; IC50 [11]: 156 nM |
| 60 | 12 | C[C@@H]1C[C@@](O)(CC(=O)O)c2cc(F)c(Cl)cc2O1 (stereo in doubt; 23) | – | 5.1 | 14.2 | 55 | 76 | 72 | – | – | – | – | – | Tissue levels [10]: 1.85 µg/mL; IC50 [12]: 49.3 nM |
| 50.9 | – | C[C@@H]1C[C@@](O)(CC(=O)O)c2cc(Cl)c(Cl)cc2O1 (stereo in doubt; 58) | – | – | – | – | – | – | 70 | 31 | 68 | 89 | 60 | Inhibition [15]: 78%; inhibition in vivo at 5 mg/kg [18]: 34%; inhibition in vivo at 2.5 mg/kg [20]: 49% |
| – | – | C[C@@H]1C[C@@](O)(CC(=O)O)c2cc(F)c(Cl)cc2O1 (stereo in doubt; 60) | – | – | – | – | – | – | 88 | 19 | 69 | 98 | 61 | IC50 [12]: 45.5 nM; inhibition in vivo at 25 mg/kg [21]: 97%; inhibition in vivo at 5 mg/kg [22]: 52%; inhibition in vivo at 2.5 mg/kg [23]: 39% |
| – | – | O=C(O)Cc1nn(Cc2ccc(Br)cc2F)c(=O)c2ccccc12 [PONALRESTAT] | – | – | – | – | – | – | 81 | 0 | 81 | 85 | 57 | inhibition in vivo at 5 mg/kg [18]: 60%; inhibition in vivo at 25 mg/kg [21]: 88%; inhibition in vivo at 2.5 mg/kg [20]: 12% |
